In paper PMC6265067 (Nature, 2018):

Columns and labels:
[1] = test system: D14-D3-ASK1; format: binding, O. sativa (ASK1: A. thaliana); settings: for complex formation with D14-D3-ASK1: in the presence of GR24 (100–200 μM)
Outline: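 Purified proteins (20–50 μM) were preincubated for 1 h at 4 °C with 100–200 μM GR24, or with acetone as control, in 20 mM HEPES pH 7.0, 150 mM NaCl, 2 mM DTT. Samples were run on Superdex-200 Increase 10/300 at 0.5 mL/min. Fractions of 0.5 ml were analysed by SDS-PAGE with Coomassie staining; repeated at least three times.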

[2] = test system: D53-D2 / D14; test: AlphaScreen assay of D53-D2-D14 interaction; format: binding, O. sativa; settings: DMSO control, mean ± s.d. of biological triplicates
Outline: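 AlphaScreen proximity read. The GST-tagged partner sits on glutathione donor beads and the His-tagged partner on anti-6xHis acceptor beads (5 μg/ml each). Uses 100–500 nM D14 or D53 and 1 μM ASK1-D3 in 50 mM MES pH 6.5, 150 mM NaCl, 1 mM DTT, 0.1 mg/ml BSA. Excitation 680 nm, emission 520–620 nm. Peptide reactions carry matched DMSO; DMSO-only serves as control.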

[3] = test system: D14 / D3; test: AlphaScreen assay of GST-D14 / His-D3 interaction in response to GR24; format: binding, O. sativa; settings: increasing GR24, pH 6.5, mean ± s.d. of biological triplicates
Outline: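 GST-D14 is held on glutathione donor beads and His-D3 (ASK1-D3 complex, 1 μM) on anti-6xHis acceptor beads, both at 5 μg/ml. D14 at 100–500 nM. Buffer is 50 mM MES, 150 mM NaCl, 1 mM DTT, 0.1 mg/ml BSA. GR24 is titrated. Signal is read at 520–620 nm after 680 nm excitation, averaged over three experiments.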

[4] = test system: AtSMXL7-YFP; test: SMXL7-YFP level in tobacco epidermal cells; format: cell-based, Arabidopsis thaliana, expressed in Nicotiana benthamiana; settings: co-expressed with D14-CTH-mCherry; 10 μM GR24, 120 min; n=7 nuclei; p = 4.401×10^−2
[5] = molecular target: T1, D14 (Oryza sativa subsp. japonica, UniProt Q10QA5); test: AlphaScreen competition of D3-CTH peptide with His-D3 for binding GST-D14; design: species or system O. sativa; settings: 10 μM GR24 (saturating), dose-dependent, 50 mM MES pH 6.5, 150 mM NaCl, 1 mM DTT, 0.1 mg/ml BSA, mean ± s.d. of biological triplicates
T1 sequence (Q10QA5 52-318): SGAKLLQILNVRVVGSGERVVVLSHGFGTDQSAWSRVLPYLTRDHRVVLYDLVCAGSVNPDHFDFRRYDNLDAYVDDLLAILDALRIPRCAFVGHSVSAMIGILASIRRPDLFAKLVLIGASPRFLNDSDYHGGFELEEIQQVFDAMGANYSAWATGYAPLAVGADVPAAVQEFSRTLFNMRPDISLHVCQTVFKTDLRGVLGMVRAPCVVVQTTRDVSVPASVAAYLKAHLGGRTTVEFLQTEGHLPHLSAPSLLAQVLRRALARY

[6] = test system: D14 / D53-D2; test: GST-pulldown of D14 and D53-D2 in the presence of D3-CTH; format: binding, O. sativa; settings: in the presence of GR24, repeated thrice
Outline: (§1)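 GST-tagged bait (~20–40 μg) and His-tagged or untagged prey (~10–25 μg) were incubated with GST beads for 30 min at 4 °C in 40 mM Tris-HCl pH 7, 100 mM NaCl, 2 mM DTT, 0.01% BSA. GR24 was at 20–100 μM with acetone as control. Beads were washed in 250 mM NaCl buffer with 0.01% Tween 20 and eluted with SDS sample buffer or 5 mM glutathione. Read-out: SDS-PAGE with Ponceau or anti-GST/anti-His Western.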

[7] = molecular target: T1, D14; test: YLG hydrolysis assay; format: biochemical, O. sativa
Outline: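 Recombinant rice D14 (residues 52–318, SUMO tag cleaved) at 1–2 μg, with co-expressed ASK1-D3 complex and D53-D2, plus YLG. Buffer is 50 mM MES pH 6.5, 150 mM NaCl, 1 mM DTT under plate seal. Fluorescence (ex 480/em 520 nm) is read every 10 s over 50–60 min and converted to fluorescein concentration via a standard curve before curve fitting. Repeated at least three times.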

[8] = molecular target: T1, D14; test: Pull-down assay with GST-tagged D53-N, D53-D1 or D53-D2 and His-D14; format: binding, O. sativa; settings: GST-tagged D53 domains, GR24
Outline: as §1

[9] = test system: D53; test: D53 stability in a reconstituted cell-free system; format: biochemical, O. sativa (extract: Arabidopsis seedlings); settings: max2–1 seedling extract; 10 μM GR24; 22 °C

## CCOC(=O)c1ccccc1-c1c2ccc(=O)cc-2oc2cc(OC3C=C(C)C(=O)O3)ccc12 (stereo not shown) [YLG, Yoshimulactone Green, reference compound]
[1]; Superdex-200, in the presence of YLG
  complex assembly among D14, D3-ASK1 and D53-D2: can induce complex assembly among D14, D3-ASK1, and the D53-D2 domain

## D3_693–707: 15aa D3 peptide (ENDLMFTEMRAESWL; UniProt Q5VMP0 693-707, looked up, fragment)
[2]
  promotion of D53-D2-D14 interaction: did not stimulate binding

## CC1=C[C@H](O/C=C2/C(=O)O[C@@H]3c4ccccc4C[C@H]23)OC1=O [GR24]
[3]
  D3-D14 interaction: GR24-dependent D3-D14 interaction
[4]
  SMXL7 reduction upon GR24 treatment: 11.8%

## D3_708–720: 13aa D3 peptide (RFEVQLNSRQIDD; UniProt Q5VMP0 708-720, looked up, fragment)
[2]
  promotion of D53-D2-D14 interaction: did not stimulate binding

## D3-CTH peptide: 28 amino acids D3-CTH peptide (28aa, D3_693–720), O. sativa (ENDLMFTEMRAESWLRFEVQLNSRQIDD; UniProt Q5VMP0 693-720, looked up, fragment)
[5]
  competition with D3 for binding D14: able to compete with D3 for binding D14
[6]
  stimulation of D14 and D53-D2 pulling down each other: able to stimulate D14 and D53-D2 to pull down each other in the presence of GR24
[2]
  promotion of D53-D2-D14 interaction: elicited the same effect in a dose-dependent manner

B1: D53: Full length D53 (O. sativa), expressed as a GST fusion protein (protein)
chain: MPTPVAAARQCLSPAAVPALDAAVASSRRRAHAQTTSLHLISSLLAPPAPPLLRDALARARSAAYSPRVQLKALDLCFAVSLDRLPSVSASSSSSGAADEPPVSNSLMAAIKRSQANQRRNPDTFHFYHQAATAQTPAAVKVELSHLVLAILDDPVVSRVFAEAGFRSGDIKLAILRPAPPMPLLGRLPTRTRPPPLFLCSFAAADDADVPSPAGNLAGAGEENCRRIAEILSRGRNPMLVGVGAASAADDFAAASPYRIIHVDPNTIDRSDLGVAAAMASATSGLIISIGDLKQLVPDEDAEAQEKGRRVVAEVTRVLETHSKVGRVWVMGWSATYETYLAFLSKFPLVDKDWDLQLLPITAVHAAATAGPAAAAAGLMPPATTVAAFSKPAASLMDSFVPFGGFLCDNYEENSLTANSCPQALRCQQCNDKYEQEVATIISASGITAEDHHQGGLPSLLQNGSMMGPNNGFDPVKARDDRMVLNSKILNLRKKWNEYCLRLHQDHQRINRDPYKPFPRYIGVPTDKERSANSSKGSESVGVQKDVIKPCAVSAVHSSSTARPISSPSVTNKRNEDLVLNLQARHSKSDENLQERGMQSQHGTLSNVDNPDDHVSPSSAAPVETDLVLGTPRECSSKGSSSTCSKRVEDSERSVHLVPKKVDDLNLKHPQLSVQPNSCSWSSINVGKTSHSTLHSVASGGFSAFGQWQKRSPLAAQNSDLSNYKLLVERLFKVVGRQEEALSAICESIVRCRSTESRRGPNRNDIWLCFHGSDSMAKKRIAVALAELMHGSKDNLIYLDLNLQDWDDSSFRGKTGIDCIVEQLSKKRQSVLFLDNIDRADCLVQDSLSDAIKSGRFQDMRGKVVDINDSIVVLSRSMIQGSKNGLEEGLSFSEEKILATRGHRLKILVEPGRAITSGCPSGKVVVSPRHFLTKIQASLCSGSISKRKLSISDDQEKLQESPSSSKRLHRTSSVPFDLNLPVDEDEPLDADDDSSSHENSYGNTEKSIDALLHSVDGSINFKPFDFDKLADDMLQEFSNILRKNLGSECMLEIDVGAMEQILAAAWKSEEDRKPVPTWLEQVFARSLDELKLKRKHVSSSTLRLVACEDTVPAVKGDGLGVLLPPRIILDC
modifications: left off: GST, end not stated, kept
[7]; D14 + D3-CTH, initial reaction and slow linear phase
  effect on D14 inhibited by D3 C-terminal peptide: robustly blocked the inhibition of the enzymatic activity of D14 by the D3 C-terminal peptide
[1]; Superdex-200
  complex formation with D14-D3-ASK1: can form a stable complex with D14-D3-ASK1 in the presence of GR24

B2: D53 D2 domain: D53 D2 domain (D53-D2, 718–1,131) (protein)
chain: NSDLSNYKLLVERLFKVVGRQEEALSAICESIVRCRSTESRRGPNRNDIWLCFHGSDSMAKKRIAVALAELMHGSKDNLIYLDLNLQDWDDSSFRGKTGIDCIVEQLSKKRQSVLFLDNIDRADCLVQDSLSDAIKSGRFQDMRGKVVDINDSIVVLSRSMIQGSKNGLEEGLSFSEEKILATRGHRLKILVEPGRAITSGCPSGKVVVSPRHFLTKIQASLCSGSISKRKLSISDDQEKLQESPSSSKRLHRTSSVPFDLNLPVDEDEPLDADDDSSSHENSYGNTEKSIDALLHSVDGSINFKPFDFDKLADDMLQEFSNILRKNLGSECMLEIDVGAMEQILAAAWKSEEDRKPVPTWLEQVFARSLDELKLKRKHVSSSTLRLVACEDTVPAVKGDGLGVLLPPRIILDC
modifications: left off: GST, end not stated, kept
[7]; D14 + ASK1-D3, D53-D2 at two concentrations
  effect on D3-ASK1-arrested D14 kinetics: little change in the enzymatic kinetics
[1]; Superdex-200
  complex formation with D14-D3-ASK1: can form a stable complex with D14-D3-ASK1 in the presence of GR24
[1]; Superdex-200, ± ASK1-D3, GR24
  requirement for stable association with D14: stably associated with D14 only in the presence of D3 and GR24
[8]
  binding D14: solely responsible for binding D14 in a GR24-dependent manner

B3: C-terminally truncated D3 mutant protein: D3ΔCTH (O. sativa, residues 1–693) co-expressed with ASK1 (protein, UniProt Q5VMP0 1-693, looked up, fragment)
chain: MAEEEEVEEGRSSSSAILDLPEPLLLHILSFLTDVRSRHRAALACGRMRAAERATRSELSLRGDPRSPGFLFLSHAFRFPALEHLDLSLVSPWGHPLLSSVPPCGGGGGGAPSASSSSGMNVYHPEAISEQNAFIAARLAGCFPAVTSLAVYCRDPTTLANLTPHWQASLRRVKLVRWHQRPPTLPDGADLEPLLETCAALRELDLSEFYCWTEDVVRALTTHPSATAALTHLDLGLAAATDGFKSSELGPIAASCPNLRKLVAPCLFNPRFSDCVGDDALLSLATSCPRLTVLRLSEPFEAAANIQREEAAITVAGLVAFFAALPALEDFTMDLQHNVLEAAPAMEALARRCPRIKFLTLGSFQGLCKASWLHLDGVAVCGGLESLYMKNCQDLTDASLAAIGRGCRRLAKFGIHGCDLVTSAGIRRLAFTLRPTLKEVTVLHCRLLHTAECLTALSPIRDRIESLEINCVWNTTEQPCSVANGTTTECDPEDDELGEVYESAAKKCRYMEFDDLGSWEMLRSLSLWFSAGQLLSPLISAGLDSCPVLEEISIKVEGDCRTCPRPAPRTIFGLSDLAGFPVLAKMKLDLSEAVGYALTAPTGQMDLSLWERFYLHGIESLQTLYELDYWPPQDKDVHHRSLTLPAVGLIQRCVGLRKLFIHGTTHEHFMTFFLSIPNLRDMQLREDYYPAPE
modifications: co-expressed with ASK1
[1]; sizing column, D14-GR24, D53-D2
  ternary complex with D14 and D53-D2: could neither form a ternary complex with D14 and D53-D2 on a sizing column
[9]
  restoration of D53-degrading activity of max2–1 extracts: nor restore the D53 degradation activity of the max2–1 extracts
